From ChEMBL document CHEMBL1125248, “Synthesis and anticancer activity of various 3'-deoxy pyrimidine nucleoside analogues and crystal structure of 1-(3-deoxy-beta-D-threo-pentofuranosyl)cytosine” (1991)

Legend:
Format in all cases: functional
[1] = tested on: CCRF-CEM; assay: Inhibit the replication of CCRF-CEM cell line in vitro.; conditions: Homo sapiens, read-out: ED50 (the source's name)
Procedure, shortened: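 Human CCRF-CEM lymphoblastic leukemia cells held in suspension in RPMI medium with 10% horse serum, 37 °C, humidified 5% CO2. Test agent at various concentrations added to exponential-phase cultures (2 × 10⁴ cells/mL). Cell numbers compared with untreated cultures at 24, 48 and 72 h. 50% replication-inhibiting concentration read from dose-response curves, at least two independent experiments.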

[2] = tested on: L1210; assay: Effective dose to inhibit the replication of L1210 cell line in vitro.; conditions: Mus musculus, read-out: ED50 (the source's name)
Procedure, shortened: (§1)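 Murine L1210, P388 and S-180 cells grown as suspension cultures in Fischer's medium with 10% horse serum at 37 °C under 5% CO2. Various concentrations added to exponentially growing cells at 2 × 10⁴ cells/mL. Cells counted against drug-free controls after 24, 48 and 72 h. ED50 (50% inhibition of replication) estimated from dose-response curves of at least two independent experiments.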

[3] = tested on: P388; assay: Effective dose to inhibit the replication of P388 cell line in vitro.; conditions: Mus musculus, read-out: ED50 (the source's name); procedure, shortened: as §1
[4] = tested on: CCRF S-180; assay: Effective dose to inhibit the replication of S180 cell line in vitro.; conditions: Mus musculus, read-out: ED50 (the source's name); procedure, shortened: as §1

Row | SMILES | EC50 [1] [µM] | EC50 [2] [µM] | EC50 [3] [µM] | EC50 [4] [µM]
1 | O=c1ccn([C@@H]2O[C@H](CO)C[C@H]2O)c(=O)[nH]1 | > 100 | 50 | 25 | > 100
2 | Nc1ccn([C@@H]2O[C@H](CO)C[C@@H]2O)c(=O)n1 | 2 | 10 | 5 | 34
3 | O=c1ccn([C@@H]2O[C@H](CO)C[C@@H]2O)c(=O)[nH]1 | > 100 | > 100 | > 100 | > 100
4 | O=c1[nH]c(=O)n([C@@H]2O[C@H](CO)C[C@@H]2O)cc1Br | > 100 | > 100 | > 100 | > 100
5 | Nc1nc(=O)n([C@@H]2O[C@H](CO)C[C@H]2O)cc1Br | > 100 | > 100 | > 100 | > 100
6 | CC(=O)Nc1ccn([C@@H]2O[C@H](COC(C)=O)C[C@@H]2OC(C)=O)c(=O)n1 | 23 | > 100 | > 100 | > 100
7 | CC(=O)OC[C@@H]1C[C@H](OC(C)=O)[C@H](n2ccc(N)nc2=O)O1 | 1 | 20 | 10 | 30
8 | O=c1[nH]c(=O)n([C@@H]2O[C@H](CO)C[C@@H]2O)cc1Cl | > 100 | > 100 | > 100 | > 100
9 | CC(=O)OC[C@@H]1C[C@H](O)[C@H](n2ccc(N)nc2=O)O1 | 0.4 | 3 | 3 | 13
10 | Nc1nc(=O)n([C@@H]2O[C@H](CO)C[C@H]2O)cc1I | > 100 | > 100 | > 100 | > 100
11 | O=c1[nH]c(=O)n([C@@H]2O[C@H](CO)C[C@@H]2O)cc1I | > 100 | > 100 | > 100 | > 100
12 | CC(=O)Nc1ccn([C@@H]2O[C@H](CO)C[C@@H]2OC(C)=O)c(=O)n1 | > 100 | > 100 | > 100 | > 100
13 | CC(=O)O[C@H]1C[C@@H](CO)O[C@H]1n1ccc(N)nc1=O | 3 | 5 | 2 | 20
14 | O=c1[nH]c(=O)n([C@@H]2O[C@H](CO)C[C@H]2O)cc1Br | > 100 | > 100 | > 100 | > 100
15 | Nc1ccn([C@@H]2O[C@H](CO)C[C@H]2O)c(=O)n1 | 25 | 5 | 2.5 | 15
16 | Nc1ccn([C@@H]2O[C@H](CO)[C@@H](O)[C@@H]2O)c(=O)n1 [CYTARABINE] | 0.005 | 0.05 | 0.02 | 0.2
